Screens as filed in PubChem BioAssay.
Pf Dd2 inh – P. falciparum Dd2 growth inhibition; SYBR Green, 72 h; stronger effect = lower value; activity change, % at 10 µM; hit rate 2.3% among 94,000; in the data active = activity change below about -80%; inconclusive = no clear call, values can overlap the other calls
KDM4C inh – inhibitors of human demethylase GASC-1 KDM4C; GST-KDM4C 2-372, H3K9me3 peptide, LANCE TR-FRET; inhibition, % at 12.5 µM; hit rate 0.15% among 96,000; AID 720574;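 active = mean replicate inhibition above about 25%, with at least 55% of replicates also reaching it, limit read from the data, passing the limit was not always enough; inconclusive = only one of those two conditions met; inactive = neither condition met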
Target sequence (Q9H3R0 2-372 limits assumed): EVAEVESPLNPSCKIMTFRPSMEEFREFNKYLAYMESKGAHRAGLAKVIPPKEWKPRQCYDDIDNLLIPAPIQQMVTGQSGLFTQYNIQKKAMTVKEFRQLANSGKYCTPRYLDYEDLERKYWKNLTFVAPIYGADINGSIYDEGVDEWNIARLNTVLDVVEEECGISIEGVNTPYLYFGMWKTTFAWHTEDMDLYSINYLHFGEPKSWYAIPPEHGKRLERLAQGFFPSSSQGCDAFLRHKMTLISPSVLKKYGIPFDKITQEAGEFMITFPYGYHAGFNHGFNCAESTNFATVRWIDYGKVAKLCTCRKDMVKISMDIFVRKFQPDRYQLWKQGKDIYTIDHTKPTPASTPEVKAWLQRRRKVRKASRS
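Assay system: GST-GASC-1 enzyme fragment 2-372 | Amount: 10 nM enzyme | Medium: HEPES buffer, pH 7.5, plus ascorbate | Reagent: H3K9me3 peptide substrate, Fe(II), 2-oxoglutarate | Doses: Single-point compound screen | Incubation: 30 min demethylation and 1 h detection at room temperature | Measured by: LANCE TR-FRET, excitation 340 nm, emissions 618 and 671 nm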
T cruzi growth-1 – inhibitors of T. cruzi proliferation; T. cruzi beta-gal in NIH3T3, GalScreen luminescence, 90 h; inhibition, % at 8.34 µM; hit rate 5.9% among 77,000; AID 624255;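 active = mean inhibition above about 93%, with at least 55% of replicates each passing it, limit read from the data, passing the limit was not always enough; inconclusive = only one of those two conditions holds; inactive = neither condition holds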
IDH1 R132H inh – blocks human IDH1 R132H reductase activity; O75874; diaphorase/resazurin fluorescence, 60 min; inhibition, % at 10 µM; hit rate 0.18% among 70,000; AID 624101; in the data active = inhibition above about 34%; inconclusive = no clear call, values can overlap the other calls; inactive = below about 11%
Target sequence (O75874 whole entry R132H): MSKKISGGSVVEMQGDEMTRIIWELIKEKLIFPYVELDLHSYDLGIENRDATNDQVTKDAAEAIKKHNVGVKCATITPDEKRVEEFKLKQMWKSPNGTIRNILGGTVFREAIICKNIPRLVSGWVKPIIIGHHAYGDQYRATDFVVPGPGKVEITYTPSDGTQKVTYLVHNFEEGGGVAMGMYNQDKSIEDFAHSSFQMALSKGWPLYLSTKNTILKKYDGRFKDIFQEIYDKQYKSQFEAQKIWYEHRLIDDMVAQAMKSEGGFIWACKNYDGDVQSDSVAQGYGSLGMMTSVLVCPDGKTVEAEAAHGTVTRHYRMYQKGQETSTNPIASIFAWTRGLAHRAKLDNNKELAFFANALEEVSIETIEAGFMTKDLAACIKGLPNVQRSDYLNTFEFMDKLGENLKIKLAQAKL
T cruzi growth-2 – blocks T. cruzi growth in NIH3T3 host cells | shares compounds with T cruzi growth-1 | T. cruzi beta-gal in NIH3T3, GalScreen luminescence, 90 h | inhibition, % at 8.35 µM | hit rate 72% among 5,600;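 active = mean replicate inhibition above about 95% and at least 55% of replicates individually reaching it, limit read from the data; inconclusive = only one of the two criteria is met; inactive = neither criterion is met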
T cruzi growth-3 – inhibitors of T. cruzi proliferation; shares compounds with T cruzi growth-1; inhibition, % at 2.09 µM; AID 651740; T. cruzi beta-gal in NIH3T3, GalScreen luminescence, 90 h; hit rate 21% among 5,600;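 active = mean inhibition above about 95%, with at least 55% of replicates also reaching it, limit read from the data; inconclusive = meets just one of the two conditions; inactive = meets neither condition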
3T3 cytotox – NIH/3T3 (mouse) viability loss; shares compounds with T cruzi growth-1; NIH/3T3 viability, CellTiter-Glo ATP luminescence, 90 h; cytotoxicity (signal decrease), % at 8.35 µM; hit rate 14% among 5,600;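 active = mean signal decrease across replicates above about 35% based on untreated-well scatter, with enough replicates individually passing, limit read from the data; inconclusive = no rule stated though some were filed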
NIH3T3 tox 2 – kills mouse NIH/3T3 fibroblasts; shares compounds with T cruzi growth-1; NIH/3T3 viability, CellTiter-Glo ATP luminescence, 90 h; inhibition, % at 24.9 µM; hit rate 56% among 5,600;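 active = mean loss of cell viability signal at or above a set limit, and enough replicates individually reaching it; inconclusive = meets only the mean limit or only the replicate share; inactive = meets neither condition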
Of the large screens only hits and unclear results are named; the others gave an inactive call (follow-up assays come after a bar, where shown); ! = not confirmed by another sample. Hits are enriched below; roughly 5.8% of the tested compounds scored in any of these assays.

O=C(C1CCCC1)N1CCCCN2[C@@H](CO)[C@@H](c3ccc(C#CC4(O)CCCC4)cc3)[C@@H]2C1	none (no result: KDM4C inh, IDH1 R132H inh)
CC1(C)Cc2c(sc3c2c2ncnn2c2nnc(SCC(=O)c4ccc(Br)cc4)n32)CO1	none (no result: Pf Dd2 inh, KDM4C inh, T cruzi growth-1)
Cc1cccc(S(=O)(=O)N2CC[C@H]3[C@H](CO)Nc4ccc(C#Cc5cccnc5)cc4[C@H]32)c1	none (no result: T cruzi growth-1, IDH1 R132H inh)
C[C@@H]1CN([C@@H](C)CO)C(=O)c2cc(NC(=O)Nc3ccccc3)ccc2O[C@@H](C)CCCCO[C@H]1CN(C)S(=O)(=O)c1ccccc1	none (no result: Pf Dd2 inh, T cruzi growth-1)
CCC(=O)N1CC[C@@H]2[C@H]1c1cc(-c3cccc(F)c3)ccc1N(C)[C@H]2CO	none (no result: IDH1 R132H inh)
C[C@H]1CCCCO[C@@H](CN(C)Cc2ccc(C(F)(F)F)cc2)[C@@H](C)CN([C@@H](C)CO)C(=O)c2cc(NC(=O)C3CCCCC3)ccc2O1	T cruzi growth-1 inconclusive (no result: IDH1 R132H inh) | T cruzi growth-2 98.3 | T cruzi growth-3 inactive | 3T3 cytotox inactive | NIH3T3 tox 2 25.8
COc1ccc(C#Cc2cnc3c(c2)C(=O)N([C@H](C)CO)C[C@H](C)[C@H](CN(C)C(C)=O)O3)cc1	T cruzi growth-1 110 | T cruzi growth-2 inactive | T cruzi growth-3 inactive | 3T3 cytotox inactive | NIH3T3 tox 2 34
Cc1cccc(-c2ccc([C@H]3[C@H]4CN(C(=O)NC(C)C)CCCCN4[C@H]3CO)cc2)c1	T cruzi growth-1 99 (no result: IDH1 R132H inh) | T cruzi growth-2 inactive | T cruzi growth-3 inactive | 3T3 cytotox inactive | NIH3T3 tox 2 inactive
O=C(Nc1ccc(F)cc1)N1CCCCN2[C@H](CO)[C@H](c3ccc(C#CC4CC4)cc3)[C@@H]2C1	T cruzi growth-1 105.7 (no result: IDH1 R132H inh) | T cruzi growth-2 107.1 | T cruzi growth-3 inactive | 3T3 cytotox inactive | NIH3T3 tox 2 inactive
COc1ccc(CN(C)C[C@H]2OCCCC[C@H](C)Oc3ccc(NC(=O)Nc4ccccc4)cc3C(=O)N([C@@H](C)CO)C[C@H]2C)cc1	T cruzi growth-1 inconclusive (no result: IDH1 R132H inh) | T cruzi growth-2 109.1 | T cruzi growth-3 inactive | 3T3 cytotox inactive | NIH3T3 tox 2 34.4
O=C(N[C@H]1CC[C@H](CCn2cc(C3(O)CCCC3)nn2)O[C@H]1CO)C1CCCCC1	none
O=C(c1ccccc1)C1CN(C2CCS(=O)(=O)C2)CCC1(O)c1ccccc1 (configuration not stated)	none (no result: Pf Dd2 inh, KDM4C inh, T cruzi growth-1)
C[C@H](CO)N1C[C@H](C)[C@H](CN(C)S(=O)(=O)c2cccs2)Oc2ccc(NC(=O)CCCN(C)C)cc2C1=O	none (no result: IDH1 R132H inh)
C[C@@H]1CN([C@@H](C)CO)S(=O)(=O)c2ccc(C3=CCCCC3)cc2O[C@H]1CN(C)C(=O)C1CCCCC1	T cruzi growth-1 117.8 | T cruzi growth-2 104.1 | T cruzi growth-3 inactive | 3T3 cytotox inactive | NIH3T3 tox 2 96.4
O=C(Nc1ccccc1)N1CCCCN2[C@@H](CO)[C@H](c3ccc(C#Cc4ccccc4)cc3)[C@@H]2C1	none (no result: IDH1 R132H inh)
COc1ccc(NC(=O)Nc2ccc3c(c2)C(=O)N([C@@H](C)CO)C[C@H](C)[C@H](CN(C)Cc2ccc(C(=O)O)cc2)O3)cc1	none
Cc1ccc(S(=O)(=O)N(C)C[C@@H]2OCCCC[C@H](C)Oc3ccc(NC(=O)C4CCCCC4)cc3C(=O)N([C@@H](C)CO)C[C@@H]2C)cc1	none
C/C=C/c1ccc([C@@H]2[C@H](CO)N(C(=O)C3CCOCC3)C23CN(C(=O)NC(C)C)C3)cc1	none (no result: T cruzi growth-1, IDH1 R132H inh)
COc1ccc(-c2ccc([C@H]3[C@H]4CN(S(=O)(=O)c5cccs5)CCCCN4[C@H]3CO)cc2)cc1	T cruzi growth-1 113.5 (no result: IDH1 R132H inh) | T cruzi growth-2 107.6 | T cruzi growth-3 inactive | 3T3 cytotox inactive | NIH3T3 tox 2 inactive
CC(C)CC#Cc1cnc2c(c1)C(=O)N([C@H](C)CO)C[C@H](C)[C@@H](CN(C)Cc1cccc(F)c1)O2	T cruzi growth-1 111.6 | T cruzi growth-2 106.4 | T cruzi growth-3 inactive | 3T3 cytotox inactive | NIH3T3 tox 2 106.9
COc1cccc(NC(=O)N(C)C[C@H]2Oc3ncc(C#Cc4ccccc4)cc3C(=O)N([C@H](C)CO)C[C@H]2C)c1	none (no result: KDM4C inh, IDH1 R132H inh)
COc1cccc(NC(=O)N(C)C[C@H]2Oc3ncc(C#Cc4ccccc4)cc3C(=O)N([C@H](C)CO)C[C@@H]2C)c1	T cruzi growth-1 110.4 (no result: KDM4C inh) | T cruzi growth-2 108.4 | T cruzi growth-3 inactive | 3T3 cytotox inconclusive | NIH3T3 tox 2 27.6
C[C@@H]1CN([C@@H](C)CO)S(=O)(=O)c2ccc(C3=CCCC3)cc2O[C@H]1CN(C)Cc1cccnc1	T cruzi growth-1 inconclusive, IDH1 R132H inh 77 | T cruzi growth-2 105 | T cruzi growth-3 99 | 3T3 cytotox 47 | NIH3T3 tox 2 46
COc1ccc(NC(=O)N(C)C[C@@H]2Oc3cc(C#CCC(C)C)ccc3S(=O)(=O)N([C@@H](C)CO)C[C@@H]2C)cc1	T cruzi growth-1 98.6 | T cruzi growth-2 105.6 | T cruzi growth-3 111.2 | 3T3 cytotox inactive | NIH3T3 tox 2 95.9
COc1ccc(-c2ccc([C@@H]3[C@H](C#N)N(C(=O)C4CC4)[C@H]3CO)cc2)cc1	none (no result: IDH1 R132H inh)
CCCNC(=O)N1C[C@H](O)COC[C@H]2O[C@@H](CC(=O)N[C@@H]3CCN(Cc4ccccc4)C3)CC[C@@H]21	none (no result: Pf Dd2 inh, IDH1 R132H inh)
COc1ccc(S(=O)(=O)N(C)C[C@H]2OCCCC[C@H](C)Oc3ccc(N(C)C)cc3C(=O)N([C@H](C)CO)C[C@@H]2C)cc1	Pf Dd2 inh -88, T cruzi growth-1 102! | T cruzi growth-2 inactive | T cruzi growth-3 inactive | 3T3 cytotox inactive | NIH3T3 tox 2 inactive
Cc1ccc(S(=O)(=O)Nc2ccc3c(c2)C(=O)N([C@H](C)CO)C[C@H](C)[C@@H](CN(C)Cc2ccc4c(c2)OCO4)OCCCC[C@H](C)O3)cc1	T cruzi growth-1 102.1 (no result: IDH1 R132H inh) | T cruzi growth-2 107.9 | T cruzi growth-3 inactive | 3T3 cytotox inactive | NIH3T3 tox 2 83.7
CCC(=O)N1CCCCN2[C@@H](CO)[C@H](c3ccc(-c4cccc(C#N)c4)cc3)[C@@H]2C1	T cruzi growth-1 107 (no result: IDH1 R132H inh) | T cruzi growth-2 inactive | T cruzi growth-3 inactive | 3T3 cytotox inactive | NIH3T3 tox 2 61
N#C[C@@H]1[C@@H](c2ccc(C#Cc3ccc(F)cc3)cc2)[C@H](CO)N1C(=O)C1CCC1	none (no result: IDH1 R132H inh)
C[C@H](CO)N1C[C@H](C)[C@H](CN(C)S(C)(=O)=O)Oc2ccc(NC(=O)CCN3CCOCC3)cc2C1=O	none
Cn1cnc(S(=O)(=O)N2CCCCN3[C@@H](CO)[C@H](c4ccc(C#CC5CCCC5)cc4)[C@@H]3C2)c1	T cruzi growth-1 105.6 (no result: IDH1 R132H inh) | T cruzi growth-2 inactive | T cruzi growth-3 inactive | 3T3 cytotox inactive | NIH3T3 tox 2 100.5
C[C@@H]1CN([C@H](C)CO)C(=O)c2cccc(N(C)C)c2O[C@@H]1CN(C)Cc1ccc(C(=O)Nc2ccccc2N)cc1	none (no result: KDM4C inh, IDH1 R132H inh)
